Measured values: ChEMBL document CHEMBL1687813 (Antimicrob Agents Chemother, 2010)
≈ marks a conversion by molar mass, not a printed value. Calls of active or inactive are those of the source. The rule behind the calls is not given here.

Tests used:
[1] = molecular target: T1, PYRAZINAMIDASE/NICOTINAMIDAS PNCA (PZase) (Mycobacterium tuberculosis) (UniProt Q50575); experiment: Activity of PncA in Mycobacterium tuberculosis H37Ra assessed as compound turnover per ml of microbial cells after 30 mins by […] analysis
T1 sequence (whole entry): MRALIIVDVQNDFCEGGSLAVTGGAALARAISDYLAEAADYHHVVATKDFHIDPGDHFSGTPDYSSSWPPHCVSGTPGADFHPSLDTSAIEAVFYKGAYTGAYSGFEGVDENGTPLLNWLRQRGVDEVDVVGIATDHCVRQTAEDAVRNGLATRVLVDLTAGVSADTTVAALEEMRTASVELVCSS
How it was run: (§1)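 Whole-cell colorimetric amidase assay: log-phase cells were pelleted and resuspended in sterile water with 0.05% tyloxapol. Substrate (PZA or 5-Cl PZA) was added to 2 mM at 37°C with shaking and sampled at intervals. Clarified aliquots received ferrous ammonium sulfate (20 mM final), stood 30 min at 4°C, were re-spun, and were read at OD468. Extinction coefficients were 0.68 (PA) and 0.47 (5-Cl PA) per mM. Activity is nmol/min per ml of cells (OD600).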

[2] = molecular target: T2, Nicotinamidase/pyrazinamidase (Mycolicibacterium smegmatis) (UniProt Q9ZHK8); experiment: Activity of PzaA in Mycobacterium smegmatis mc2155 assessed as compound turnover per ml of microbial cells after 30 mins by […] analysis
T2 sequence (whole entry): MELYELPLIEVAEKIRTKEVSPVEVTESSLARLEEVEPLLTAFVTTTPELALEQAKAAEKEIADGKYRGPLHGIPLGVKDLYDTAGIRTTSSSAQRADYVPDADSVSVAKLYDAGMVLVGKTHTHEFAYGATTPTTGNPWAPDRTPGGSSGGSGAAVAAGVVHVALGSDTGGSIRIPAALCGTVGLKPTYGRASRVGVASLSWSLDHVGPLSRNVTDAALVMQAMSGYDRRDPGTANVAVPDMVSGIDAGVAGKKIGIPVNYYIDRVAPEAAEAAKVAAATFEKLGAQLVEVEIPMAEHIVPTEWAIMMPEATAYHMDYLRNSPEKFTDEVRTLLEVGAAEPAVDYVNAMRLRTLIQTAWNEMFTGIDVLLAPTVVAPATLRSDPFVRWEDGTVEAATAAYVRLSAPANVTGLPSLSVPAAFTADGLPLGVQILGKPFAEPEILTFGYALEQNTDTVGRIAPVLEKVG

[3] = molecular target: T2, Nicotinamidase/pyrazinamidase (Mycolicibacterium smegmatis); experiment: Activity of PzaA in Mycobacterium smegmatis mc22612 assessed as compound turnover per ml of microbial cells after 30 mins by […] analysis
[4] = molecular target: T2, Nicotinamidase/pyrazinamidase (Mycolicibacterium smegmatis); experiment: Activity of PzaA in Mycobacterium smegmatis mc27031 assessed as compound turnover per ml of microbial cells after 30 mins by […] analysis; how it was run: as §1
[5] = molecular target: T2, Nicotinamidase/pyrazinamidase (Mycolicibacterium smegmatis); experiment: Activity of PzaA in Mycobacterium smegmatis mc27032 assessed as compound turnover per ml of microbial cells after 30 mins by […] analysis; how it was run: as §1
[6] = molecular target: T2, Nicotinamidase/pyrazinamidase (Mycolicibacterium smegmatis); experiment: Activity of PzaA in Mycobacterium smegmatis mc27034 assessed as compound turnover per ml of microbial cells after 30 mins by […] analysis; how it was run: as §1
[7] = molecular target: T2, Nicotinamidase/pyrazinamidase (Mycolicibacterium smegmatis); experiment: Activity of PzaA in Mycobacterium smegmatis mc27035 assessed as compound turnover per ml of microbial cells after 30 mins by […] analysis; how it was run: as §1
[8] = molecular target: T2, Nicotinamidase/pyrazinamidase (Mycolicibacterium smegmatis); experiment: Activity of PzaA in Mycobacterium smegmatis mc27036 assessed as compound turnover per ml of microbial cells after 30 mins by […] analysis; how it was run: as §1
[9] = molecular target: T2, Nicotinamidase/pyrazinamidase (Mycolicibacterium smegmatis); experiment: Activity of PzaA in Mycobacterium smegmatis mc27037 assessed as compound turnover per ml of microbial cells after 30 mins by […] analysis; how it was run: as §1
[10] = molecular target: T2, Nicotinamidase/pyrazinamidase (Mycolicibacterium smegmatis); experiment: Activity of PzaA in Mycobacterium smegmatis mc27038 assessed as compound turnover per ml of microbial cells after 30 mins by […] analysis; how it was run: as §1
[11] = test system: Mycolicibacterium smegmatis; experiment: Antimicrobial activity against Mycobacterium smegmatis mc2155 after 48 hrs by broth microdilution method; type: functional; settings: mc2155, 48 h
[12] = test system: Mycolicibacterium smegmatis; experiment: Antimicrobial activity against 5-Cl PZA-resistant Mycobacterium smegmatis mc22612after 48 hrs by broth microdilution method; type: functional; settings: mc22612, 48 h
[13] = test system: Mycolicibacterium smegmatis; experiment: Antimicrobial activity against Mycobacterium smegmatis mc27031 harboring MSMEG_1088::magellan4 after 48 hrs by broth microdilution method; type: functional; settings: mc27031, 48 h
How it was run: (§2)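 Broth MIC: exponentially growing cells were diluted to 10^6 CFU/ml in supplemented 7H9 across a range of PZA or 5-Cl PZA concentrations. Medium was adjusted to pH 5.2 where indicated. Cultures were incubated 2 days at 37°C. The MIC is the lowest concentration preventing visible growth. Plasmid-borne amidases were induced with 50 ng/ml anhydrotetracycline.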

[14] = test system: Mycolicibacterium smegmatis; experiment: Antimicrobial activity against Mycobacterium smegmatis mc27032 harboring deltaMSMEG_1088 from Mycobacterium smegmatis mc2155 after 48 hrs by broth microdilution method; type: functional; settings: mc27032, 48 h; how it was run: as §2
[15] = test system: Mycolicibacterium smegmatis; experiment: Antimicrobial activity against Mycobacterium smegmatis mc27034 harboring deltaMSMEG_1090 from Mycobacterium smegmatis mc27031 after 48 hrs by broth microdilution method; type: functional; settings: mc27034, 48 h; how it was run: as §2
[16] = test system: Mycolicibacterium smegmatis; experiment: Antimicrobial activity against Mycobacterium smegmatis mc27035 harboring deltaMSMEG_1090 from Mycobacterium smegmatis mc2155 after 48 hrs by broth microdilution method; type: functional; settings: mc27035, 48 h; how it was run: as §2
[17] = test system: Mycolicibacterium smegmatis; experiment: Antimicrobial activity against Mycobacterium smegmatis mc27036 harboring deltaMSMEG_1090 from Mycobacterium smegmatis mc22612 after 48 hrs by broth microdilution method; type: functional; settings: mc27036, 48 h; how it was run: as §2
[18] = test system: Mycolicibacterium smegmatis; experiment: Antimicrobial activity against 5-Cl-PZA-resistant Mycobacterium smegmatis mc27037 after 48 hrs by broth microdilution method; type: functional; settings: mc27037, 48 h; how it was run: as §2
[19] = test system: Mycolicibacterium smegmatis; experiment: Antimicrobial activity against Mycobacterium smegmatis mc27038 harboring attBL5::Ptc::pzaAMsmeg from Mycobacterium smegmatis mc2155 after 48 hrs by broth microdilution method; type: functional; settings: mc27038, 48 h; how it was run: as §2
[20] = test system: Mycobacterium tuberculosis; experiment: Antimicrobial activity against Mycobacterium tuberculosis H37Ra after 11 days by broth microdilution method at pH 6; type: functional; settings: 264 h
How it was run: (§3)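 Tubercle bacilli were diluted to 10^6 CFU/ml in supplemented 7H9 containing graded PZA or 5-Cl PZA, at pH 6.0 or neutral pH 6.8. Cultures were incubated 11 days at 37°C. The MIC is the lowest concentration blocking visible growth. Integrated amidase constructs were induced with 50 ng/ml anhydrotetracycline.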

[21] = test system: Mycobacterium tuberculosis; experiment: Antimicrobial activity against Mycobacterium tuberculosis H37Ra after 11 days by broth microdilution method at pH 6.8; type: functional; settings: 264 h; how it was run: as §3
[22] = test system: Mycolicibacterium smegmatis; experiment: Inhibition of Fatty acid synthase type 1 in Mycobacterium smegmatis mc27031 at 1500 ug/ml after 2 hrs by HPLC
[23] = test system: Mycolicibacterium smegmatis; experiment: Inhibition of Fatty acid synthase type 1 in Mycobacterium smegmatis mc2155 at 250 ug/ml after 2 hrs by HPLC
[24] = test system: Mycolicibacterium smegmatis; experiment: Inhibition of Fatty acid synthase type 1 in Mycobacterium smegmatis mc2155 at 2.5 mg/ml after 2 hrs by HPLC
How it was run: (§4)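 FAS I activity: mid-log cells (OD600 0.5) were resuspended to OD600 0.2 in 7H9 with 0.2% dextrose and 0.05% tyloxapol, pH 5.1, plus 2.5 mg/ml PZA, for 2 h at 37°C. They were pulsed with [1-14C]acetate (1 μCi/ml) for a further 2 h. Lipids were extracted, saponified, and derivatized to p-bromophenacyl esters. 14C-palmitate was quantified by reverse-phase HPLC.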

[25] = test system: Mycolicibacterium smegmatis; experiment: Inhibition of Fatty acid synthase type 1 in Mycobacterium smegmatis mc27031 at 2.5 mg/ml after 2 hrs by HPLC; how it was run: as §4

Row | SMILES | Activity [1] [nmol/min] | Activity [2] [nmol/min] | Activity [3] [nmol/min] | Activity [4] [nmol/min] | Activity [5] [nmol/min] | Activity [6] [nmol/min] | Activity [7] [nmol/min] | Activity [8] [nmol/min] | Activity [9] [nmol/min] | Activity [10] [nmol/min] | MIC [11] [µg/mL] | MIC [12] [µg/mL] | MIC [13] [µg/mL] | MIC [14] [µg/mL] | MIC [15] [µg/mL] | MIC [16] [µg/mL] | MIC [17] [µg/mL] | MIC [18] [µg/mL] | MIC [19] [µg/mL] | MIC [20] [µg/mL] | other results
1 | NC(=O)c1cnc(Cl)cn1 | 0.15 | 0.85 | 32 | 100 | 65 | 1.2 | 0.95 | 1.2 | 100 | 34 | 25 (≈ 159 µM) | 125 (≈ 793 µM) | 125 (≈ 793 µM) | 125 (≈ 793 µM) | 25 (≈ 159 µM) | 25 (≈ 159 µM) | 25 (≈ 159 µM) | 125 (≈ 793 µM) | 125 (≈ 793 µM) | 25 (≈ 159 µM) | MIC [21]: 200 µg/mL (≈ 1270 µM); Activity [22]: Active; Activity [23]: Active
2 | NC(=O)c1cnccn1 [PYRAZINAMIDE] | 0.23 | 0.85 | 32 | 100 | 65 | 1.2 | 0.95 | 1.2 | 100 | 34 | > 4000 | > 4000 | 150 (≈ 1220 µM) | 150 (≈ 1220 µM) | > 4000 | > 4000 | > 4000 | 150 (≈ 1220 µM) | > 4000 | > 1000 | inhibition [24]: Active; MIC [21]: 62.5 µg/mL (≈ 508 µM); inhibition [25]: inactive
